Among the data in ChEMBL document CHEMBL1143594, “Selective estrogen receptor modulators in the ruthenocene series. Synthesis and biological behavior” (J Med Chem, 2005) are logP and relative binding affinity (RBA) values, retold here.

Data set [1] in a line: Octanol-water partition coefficient (logP) of the compound measured by RP-HPLC. Format: physicochemical. The gist of the method: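 Reverse-phase HPLC capacity factors measured in an organic phase of 85%-60% methanol containing 0.25% octanol, against an aqueous phase of 0.15% n-decylamine in 0.02 M MOPS pH 7.4 made with octanol-saturated water. Extrapolated to 100% aqueous to give kNw. log Po/w = 0.13418 + 0.98452 log kNw.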

Data set [2] deals with Estrogen receptor beta (Homo sapiens) (UniProt Q92731). The data set is described as follows: Relative binding affinity for Estrogen receptor beta.

SMILES strings stand for the structures.

Chain of Estrogen receptor beta (Homo sapiens) (Q92731 whole entry): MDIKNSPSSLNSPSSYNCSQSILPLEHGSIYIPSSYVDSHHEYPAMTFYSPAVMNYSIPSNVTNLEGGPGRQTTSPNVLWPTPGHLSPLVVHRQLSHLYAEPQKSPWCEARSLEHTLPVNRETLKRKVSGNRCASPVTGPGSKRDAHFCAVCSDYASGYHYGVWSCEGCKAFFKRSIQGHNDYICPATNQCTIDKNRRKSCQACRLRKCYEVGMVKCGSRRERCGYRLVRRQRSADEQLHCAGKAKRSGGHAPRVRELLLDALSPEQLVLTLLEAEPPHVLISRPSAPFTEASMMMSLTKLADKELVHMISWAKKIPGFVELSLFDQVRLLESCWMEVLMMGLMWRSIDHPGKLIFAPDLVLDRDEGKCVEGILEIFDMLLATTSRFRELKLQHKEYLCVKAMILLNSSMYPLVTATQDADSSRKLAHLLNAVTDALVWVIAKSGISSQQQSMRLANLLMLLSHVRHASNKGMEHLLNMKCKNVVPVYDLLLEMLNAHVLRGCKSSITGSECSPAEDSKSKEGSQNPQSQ

For `CC/C(=C(/c1ccc(O)cc1)c1ccc(OCCN(C)C)cc1)c1ccccc1` [listing 1 of 3 here], in data set [1], the logP (commonly the decadic logarithm of the partition coefficient of the neutral form, usually between octanol and water) worked out at 3.4.

Compound `C[C@]12CC[C@@H]3c4ccc(O)cc4CC[C@H]3[C@@H]1CC[C@@H]2O` [ESTRADIOL] registered a relative binding affinity (RBA) in data set [2] of 100. The logP in data set [1] is 3.5.

As to `CC/C(=C(/c1ccc(O)cc1)c1ccc(OCCN(C)C)cc1)c1ccccc1` [listing 2 of 3 here], in data set [2], the relative binding affinity (RBA) is 18.5.

`CC/C(=C(/c1ccc(O)cc1)c1ccc(OCCN(C)C)cc1)c1ccccc1` [listing 3 of 3 here] yielded a logP in data set [1] of 3.2.
